MEKK3 PB1 HTS = modulators of MEKK3-MEK5 PB1 binding, primary screen, biochemical, wildtype MEKK3, multiplex bead flow cytometry, Alexa488-MEK5 | binding response (% of control), % at 10 µM | 290,000 compounds, 1.4% hits | Mitogen-activated protein kinase kinase kinase 3 (Homo sapiens), Q99759 | bead-based flow cytometry, Alexa488-MEK5 binding to MEKK3; actives lie on both sides; 0 = blocked by unlabeled MEK5, 100 = vehicle;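 active = binding response more than 3 SD above or below the average of its plate-row segment, actives on both sides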;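 also: Alexa488 bead fluorescence after subtracting the streptavidin-only scavenger bead signal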
Target sequence (Q99759 whole entry, looked up): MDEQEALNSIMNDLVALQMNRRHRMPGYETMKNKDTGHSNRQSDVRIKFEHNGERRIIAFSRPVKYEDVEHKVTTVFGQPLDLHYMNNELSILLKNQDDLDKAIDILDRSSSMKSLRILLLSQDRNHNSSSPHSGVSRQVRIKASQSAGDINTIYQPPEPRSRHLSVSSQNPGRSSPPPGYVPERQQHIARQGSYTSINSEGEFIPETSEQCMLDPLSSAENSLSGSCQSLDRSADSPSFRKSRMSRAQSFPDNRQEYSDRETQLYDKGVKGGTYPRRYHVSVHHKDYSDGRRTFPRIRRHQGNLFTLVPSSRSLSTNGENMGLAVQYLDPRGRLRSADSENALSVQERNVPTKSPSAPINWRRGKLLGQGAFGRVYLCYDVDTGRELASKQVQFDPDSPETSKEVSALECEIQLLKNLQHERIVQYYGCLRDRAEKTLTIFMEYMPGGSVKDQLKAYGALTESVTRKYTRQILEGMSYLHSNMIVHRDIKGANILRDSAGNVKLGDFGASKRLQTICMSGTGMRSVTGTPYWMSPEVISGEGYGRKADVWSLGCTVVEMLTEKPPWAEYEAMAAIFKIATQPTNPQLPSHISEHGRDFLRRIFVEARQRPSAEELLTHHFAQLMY
MEKK2 mut-MEK5 = MEK5 binding signal on mutant MEKK2 PB1, primary screen, biochemical, multiplex bead flow cytometry, Alexa488-MEK5. 290,000 compounds, 0.35% hits. Alexa488-MEK5 binding to MEKK2 mutant. percent response, % at 10 µM; in the data active = percent response above about 24%, passing the limit was not always enough
MEKK2wt PB1 HTS = modulators of MEK5 binding to wildtype MEKK2, primary screen, biochemical, multiplex bead flow cytometry, Alexa488-MEK5 | 290,000 compounds, 1.1% hits | AID 1531, 2009 | binding response (% of control), % at 10 µM | Alexa488-MEK5 binding to MEKK2 WT; actives lie on both sides | Mitogen-activated protein kinase kinase kinase 2 (Homo sapiens), Q9Y2U5; in the data active = binding response below about 67% or above about 130%
Arr AP2 block = inhibitors of beta-arrestin/AP2 binding, primary screen, biochemical, GPCR trafficking, flow cytometry; beta-arrestin 1 C-terminal peptide binding to AP2 beta2-adaptin appendage (human); FITC-arrestin peptide / GST-AP2 beads; AP2 beta2 appendage carries R879A mutation; inhibition, % at 10 µM; 340,000 compounds, 0.31% hits; AID 504490, 2011;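 active = inhibition above a set limit, near 3 SD of compounds lacking own fluorescence, cut at about 54% in these data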;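 also: plate controls were DMSO wells for no effect and 5 µM unlabelled arrestin peptide for full effect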
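Test system: GST-tagged AP2 beta2-adaptin appendage (R879A) on 4 µm glutathione beads; also added: fluorescein-tagged arrestin peptide at 50 nM final; timing: 12 min plus 1 h, RT; signal: flow cytometry, FL1 (488/535 nm); read-out: percent drop in bead-associated FITC signal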
MEKK2wt confirm = modulators of MEK5 binding to wildtype MEKK2, confirmation, biochemical, single concentration, multiplex bead flow cytometry. shares compounds with MEKK3 PB1 HTS. Alexa488-MEK5 binding to MEKK2 WT; actives lie on both sides. binding response (% of control), % at 10 µM. 5,900 compounds, 2.4% hits. AID 1892, 2009; in the data active = binding response below about 16% or above about 210%; inactive = in between
MEKK2mut-MEK5 = mutant MEKK2 PB1-MEK5 binding signal retest – biochemical, single concentration, multiplex bead flow cytometry, confirmation. 5,900 compounds, 2% hits. shares compounds with MEKK3 PB1 HTS. Alexa488-MEK5 binding to MEKK2 mutant. AID 1893, 2009. percent response, % at 10 µM; in the data active = percent response mostly above about 71%, no sharp cut-off; inactive = mostly below about 38%;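 also: higher means compound restores mutant binding toward wildtype level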
MEKK3 confirm = MEKK3 wild-type PB1 binding to MEK5, inhibitors, confirmation, biochemical, bead multiplex flow cytometry, single concentration, wildtype | shares compounds with MEKK3 PB1 HTS | Alexa488-MEK5 binding to MEKK3; active compounds read low | binding response (% of control), % at 10 µM | 5,900 compounds, 1.8% hits;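 active = binding response below 72% of control, or above a set upper limit, though filed actives all read lower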;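 also: 100% = DMSO only wells and 0% = binding blocked by excess unlabeled MEK5; lower values mean stronger disruption of MEK5 binding to MEKK3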
Numbers without * were called inactive; x = not tested or not shown; ! = a repeat was not active; [ ] = another dose, or the depositor's remark. Shown are actives, neighbours in structure and some others; about 2.3% of the full set was active somewhere.

SMILES	MEKK3 PB1 HTS	MEKK2 mut-MEK5	MEKK2wt PB1 HTS	Arr AP2 block	MEKK2wt confirm	MEKK2mut-MEK5	MEKK3 confirm
C/C=C(\C)C(=O)NCCN1C2=NC[C@@H](C)N2C[C@@H]1Cc1ccc(OC)cc1	105.0	17.0	118.0	2.2	x	x	x
CC(C)NCC(O)c1ccc(NS(C)(=O)=O)cc1 (configuration not stated)	122.0*!	6.0	119.0	-0.9	101.0	-5.0	99.0
COc1ccccc1NS(=O)(=O)c1cc(NC(=O)c2cc3ccccc3oc2=O)ccc1C	157.0*	0.0	105.0	0.6	96.0	-11.0	98.0
O=C(NCc1cccc2ccccc12)c1cccs1	x	x	x	1.4	x	x	x
COc1ccc(/C=C/CN2CCCC(CO)(Cc3cccc(Cl)c3)C2)cc1 (configuration not stated)	110.0	6.0	159.0*	-23.3	113.0	15.0	102.0
Cc1cc(C)nc(SCC(=O)Nc2ncc(Cc3cccc(Cl)c3)s2)n1	92.0	-3.0	95.0	-3.1	x	x	x
O=C(NCc1ccco1)c1cc([N+](=O)[O-])ccc1N1CCOCC1	100.0	1.0	102.0	2.6	x	x	x
CCOc1cccc(OCCOCCOc2ccccc2C(C)=O)c1	193.0*	2.0	111.0	0.7	95.0	4.0	100.0
O=C(COC(=O)c1sc2ccccc2c1Cl)NCC1CCCCC1	104.0	16.0	107.0	-4.7	x	x	x
Nc1cc(N)nc(SCC(=O)N2CCCCC2)n1	109.0	4.0	106.0	-7.0	x	x	x
COc1ccc(-[n+]2c(C)cc(/C=C3\Sc4ccccc4N3C)cc2C)cc1	71.0*[inhibitor]	-5.0	29.0*[inhibitor]	x	61.0	-22.0	88.0
Nc1nnc(SCC(=O)NNC(=O)c2ccccc2F)s1	x	x	x	-0.6	x	x	x
COc1ccc(NS(=O)(=O)c2ccc(NC(=S)NC(=O)c3cccc(F)c3)cc2)nn1	75.0*[inhibitor]	-1.0	92.0	2.9	104.0	3.0	104.0
CC(Sc1nnc(-c2ccccc2Br)n1-c1cccc(C(F)(F)F)c1)C(N)=O (configuration not stated)	97.0	0.0	91.0	1.9	x	x	x
O=C(NCCOc1nc(N2CCCCC2)nc(N2CCCCC2)n1)Nc1ccccc1	106.0	5.0	106.0	-6.3	x	x	x
Cc1ccc(-c2nc3ccccc3n3nnnc23)cc1	82.0*[inhibitor]	-6.0	86.0	16.7	98.0	-10.0	101.0
COc1ccc(S(=O)(=O)NC(C)C)cc1C(=O)N1CCOCC1	92.0	-9.0	-2.0*[inhibitor]	-1.0	99.0	1.0	102.0
Cc1ccc(-n2ncc3c(NNC(=O)Cc4ccccc4)ncnc32)cc1	143.0*	1.0	108.0	36.6	104.0	9.0	106.0
Cc1cc(C)c(C(=O)Nc2ccc(Br)c(C(F)(F)F)c2)c(C)c1	102.0	1.0	117.0	7.4	x	x	x
O=C(N/N=C/c1cccc(NC(=O)c2ccc(Cl)cc2)c1)c1ccc(O)cc1	44.0*[inhibitor]	-13.0	38.0*[inhibitor]	9.5	96.0	-2.0	101.0
CCN(CC)CCC=C(c1cccs1)c1cccs1	x	x	x	-5.9	x	x	x
CC(C)C1Oc2cc3oc(=O)ccc3cc2C1=O (configuration not stated)	89.0	-7.0	94.0	12.6	x	x	x
CC(C(=O)c1ccc(-c2ccccc2)cc1)[n+]1ccccc1 (configuration not stated)	98.0	0.0	102.0	10.4	x	x	x
CCOC(=O)c1c(CSCc2ccccc2)oc2ccc(O)c(CN(C)C)c12	104.0	18.0	137.0*	8.1	139.0	21.0	106.0
CCOC(=O)N1CCN(C(=O)c2ccc3c(=O)n(CCc4ccccc4)c(=O)[nH]c3c2)CC1	125.0*	9.0	125.0	-4.6	102.0	0.0	104.0
SMILES	MEKK3 PB1 HTS	MEKK2 mut-MEK5	MEKK2wt PB1 HTS	Arr AP2 block	MEKK2wt confirm	MEKK2mut-MEK5	MEKK3 confirm
Cc1ccc(S(=O)(=O)N2CCCN(S(=O)(=O)c3ccc(C)cc3)CC2)cc1	36.0*[inhibitor]	-20.0	48.0	24.0	102.0	2.0	101.0
CCCCCCSc1ccc([C@@H]2[C@H]3C(=O)N(CC)C(=O)[C@H]3[C@]3(C(=O)OC)CCCCN23)cc1OC	x	x	x	-5.9	x	x	x
COc1ccc(C2=NN(S(C)(=O)=O)C(c3ccc4nccnc4c3)C2)cc1 (configuration not stated)	1.0*[inhibitor]	-3.0	x	x	98.0	1.0	99.0
Cc1cc2oc3ccc(NCCCN4CCOCC4)cc3c(=O)c2cc1C	116.0	14.0	144.0*	5.1	136.0	20.0	111.0
CCOC(=O)/C=C1\Nc2ccccc2SC1=O	2.0*[inhibitor]	-18.0	2.0*[inhibitor]	25.0	103.0	-4.0	100.0
COc1ccc(C2NCCc3c2[nH]c2ccccc32)cc1COc1ccc(F)cc1 (configuration not stated)	62.0*[inhibitor]	2.0	140.0*	11.1	205.0	69.0	114.0
CC1CCCCC12NC(=O)N(CC(=O)NNC(=O)c1ccc(Br)cc1)C2=O (configuration not stated)	x	x	x	12.2	x	x	x
CN(C(=O)CSC1=Nc2ccccc2C2=NC(c3ccccc3)C(=O)N12)C1CCCCC1 (configuration not stated)	100.0	3.0	98.0	28.2	x	x	x
Cn1nc(C(=O)NCc2ccc(F)cc2)cc1C(=O)NCc1ccc(F)cc1	x	x	x	-4.4	x	x	x
O=C(NC(Cc1c[nH]c2ccccc12)C(=O)OCC(=O)c1cccc2ccccc12)c1cccs1 (configuration not stated)	102.0	12.0	115.0	-143.4	x	x	x
COc1ccc(S(=O)(=O)Nc2cc(C)on2)cc1	96.0	-2.0	98.0	-10.3	x	x	x
Cc1ccc(NC(=S)N2CCN(S(C)(=O)=O)CC2)cc1Cl	102.0	7.0	103.0	-8.4	x	x	x
COc1cccc(Nc2ncccc2C(=O)NCc2ccccc2)c1	101.0	0.0	97.0	-5.6	x	x	x
CCc1ccc(CNCc2ccc(OCC(O)CN(C)Cc3ccccc3)cc2)nc1 (configuration not stated)	105.0	59.0*	170.0*	-15.2	148.0	28.0	109.0
CC1(OC(=O)C2CCCC2)C(=O)C=C2C=C(c3ccsc3)N(CCN3CCOCC3)C=C2C1=O (configuration not stated)	120.0	4.0	146.0*	x	103.0	0.0	99.0
CCc1cc2ccc(OC)cc2nc1SCC(=O)NNC(C)=O	135.0*	6.0	124.0	-6.3	99.0	-1.0	103.0
